Assay results as given in ChEMBL document CHEMBL1144737, “Synthesis and antifungal activity of novel sulfoxide derivatives containing trimethoxyphenyl substituted 1,3,4-thiadiazole and 1,3,4-oxadiazole moiety” (Bioorg Med Chem, 2008).
Values after ≈ are worked out from the molar mass of the structure shown.

Columns and labels:
Sclerotinia sclerotiorum [1] = experiment: Change in mycelial soluble protein content in Sclerotinia sclerotiorum after 24 hrs; format: functional
Outline: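 Soluble protein was measured in extracts of S. sclerotiorum cultured 15 days in shaken Czapek broth at 27 °C, treated at 100 and harvested at 24 h. Dried mycelium was ground in 0.05 mol/L Tris–HCl pH 7.5 and centrifuged; absorbance was read at 595 nm with buffer blank. Three repetitions.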

Sclerotinia sclerotiorum [2] = experiment: Effect on membrane permeability of Sclerotinia sclerotiorum at 100 ug/ml after 240 mins relative to control; format: functional, organism-based
Outline: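 Washed S. sclerotiorum mycelium (1 g) was placed in tubes with the compound. Conductivity was read over time from 0 to 360 min, then after boiling and cooling. Relative permeability P% = (J1−J0)/(J2−J0)×100.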

Fusarium graminearum [3] = experiment: Antifungal activity against Gibberella zeae at 50 ug/ml by poison plate technique; format: functional
Outline: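 Poison-plate (mycelial growth rate) test at a single final concentration in PDA. Fungus was pre-grown 4 days at 27±1 °C, and a 4 mm mycelial plug was placed at the plate centre and incubated 5 days at 27±1 °C. Acetone in sterile water was the untreated control. Triplicate plates were used; inhibition % = (C−T)/(C−0.4)×100 from colony diameters.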

[4] = system: Colletotrichum gloeosporioides; experiment: Antifungal activity against Colletotrichum gloeosporioides by poison plate technique; format: functional, organism-based
Outline: (§1)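 Poison-plate assay on PDA against nine plant-pathogenic fungi at 100, 50, 25, 12.5 and 6.25 in the medium. Cultures were grown 4 days at 27±1 °C, and 4 mm mycelial plugs were placed centrally on plates and incubated 5 days at 27±1 °C. Acetone in sterile water was the blank. Inhibition % = (C−T)/(C−0.4)×100 from colony diameters. EC50 was obtained by probit analysis, averaged from at least three separate analyses.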

Thanatephorus cucumeris = experiment: Antifungal activity against Thanatephorus cucumeris by poison plate technique; format: functional, organism-based; outline: as §1
Botrytis cinerea = experiment: Antifungal activity against Botrytis cinerea by poison plate technique; format: functional, organism-based; outline: as §1
Cytospora [5] = experiment: Antifungal activity against Cytospora mandshurica by poison plate technique; format: functional; outline: as §1
Fusarium graminearum [6] = experiment: Antifungal activity against Gibberella zeae by poison plate technique; format: functional, organism-based; outline: as §1
Phytophthora infestans = experiment: Antifungal activity against Phytophthora infestans by poison plate technique; format: functional, organism-based; outline: as §1
Cytospora [7] = experiment: Antifungal activity against Cytospora mandshurica at 50 ug/ml by poison plate technique; format: functional
Outline: (§2)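 Poison plate method. Compound in PDA at 50 µg/mL final. Fungi precultured on PDA at 27 ± 1 °C for 4 days, then a ~4 mm mycelial disc was placed in the plate centre and incubated at 27 ± 1 °C for 5 days. Acetone in sterile water was the blank and hymexazol the positive control. Three replicates. Colony diameter was measured and I(%) = [(C − T)/(C − 0.4)] × 100.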

Sclerotinia sclerotiorum [8] = experiment: Change in mycelial chitinase activity in Sclerotinia sclerotiorum assessed as N-acetyl-glucosamine level after 24 hrs
Outline: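 Mycelial extract came from S. sclerotiorum grown 15 days in shaken Czapek broth at 27 °C, dosed at 100 and harvested at 24 h, in Tris–HCl pH 7.5. Extract was incubated with colloidal chitin 1 h at 37 °C, boiled and centrifuged. Released GlcNAc was read with 0.8 M K2B4O7, boiling, 1% DMAB, 20 min at 36 °C, A544. The blank was boiled before incubation.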

Sclerotinia sclerotiorum [9] = experiment: Antifungal activity against Sclerotinia sclerotiorum by poison plate technique; format: functional, organism-based; outline: as §1
Fusarium oxysporum [10] = experiment: Antifungal activity against Fusarium oxysporum at 50 ug/ml by poison plate technique; format: functional; outline: as §2
Sclerotinia sclerotiorum [11] = experiment: Change in mycelial N-acetyl-glucosamine content in Sclerotinia sclerotiorum after 24 hrs; format: functional
Outline: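 S. sclerotiorum was grown 15 days in Czapek broth shaken at 140 rpm and 27 °C, then dosed at 100 and sampled at 24 h. Dried mycelium (1.0 g) was ground in 0.05 mol/L Tris–HCl pH 7.5 and centrifuged at 15,000g, 4 °C. Supernatant with K2B4O7 was boiled 3 min, then 1% DMAB was added, 20 min at 36 °C, A544. Three repetitions.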

Rhizoctonia solani = experiment: Antifungal activity against Rhizoctonia solani by poison plate technique; format: functional, organism-based
Outline: (§3)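 Poison plate mycelial growth assay on PDA at 100, 50, 25, 12.5 and 6.25 µg/mL. Mycelial discs were grown at 27 ± 1 °C for 5 days and radial colony growth was measured. EC50 was estimated by probit analysis and averaged from at least three separate analyses.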

Sclerotinia sclerotiorum [12] = experiment: Change in mycelial soluble protein content in Sclerotinia sclerotiorum after 0.5 hr relative to control; format: functional
Outline: (§4)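 S. sclerotiorum was grown from six 4 mm discs in 90 mL Czapek medium, shaken at 140 rpm and 27 °C for 15 days. Compound was then added at 100 µg/mL. Mycelium was harvested at 0.5–24 h, ground in 0.05 mol/L Tris–HCl pH 7.5 and centrifuged at 15,000g, 4 °C, for 30 min. Three repetitions. Supernatant read-outs: reducing sugar by DNS at 540 nm against glucose; chitosan (D-GlcNAc) by K2B4O7/DMAB at 544 nm; pyruvate by DNPH/NaOH at 520 nm; protein at 595 nm. Tris–HCl blank.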

Sclerotinia sclerotiorum [13] = experiment: Change in mycelial reducing sugar level in Sclerotinia sclerotiorum after 24 hrs relative to hymexazol; format: functional; set-up: scale not given: the % may be the effect or the level left; outline: as §4
Sclerotinia sclerotiorum [14] = experiment: Change in mycelial chitosan content in Sclerotinia sclerotiorum after 6 hrs; format: functional; outline: as §4
Sclerotinia sclerotiorum [15] = experiment: Effect on sporule germination in Sclerotinia sclerotiorum assessed as germination ratio at 80 ug/ml; format: functional
Outline: (§5)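 Compound was mixed into PDA at 0, 20, 40, 60, 80 and 100 µg/mL, and 0.5 mL spore suspension was spread per plate. Plates were incubated at 27 °C and checked every 2 h after 24 h. Germination was scored when control germination exceeded 90%, in three fields per dish, with three replicates. GR% = 100 × G/S.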

Sclerotinia sclerotiorum [16] = experiment: Change in mycelial reducing sugar level in Sclerotinia sclerotiorum upto 3 hrs relative to control; format: functional; set-up: scale not given: the % may be the effect or the level left; outline: as §4
Sclerotinia sclerotiorum [17] = experiment: Change in mycelial reducing sugar level in Sclerotinia sclerotiorum after 24 hrs; format: functional; outline: as §4
Sclerotinia sclerotiorum [18] = experiment: Effect on sporule germination in Sclerotinia sclerotiorum assessed as germination ratio at 100 ug/ml; format: functional; outline: as §5
Fusarium oxysporum [19] = experiment: Antifungal activity against Fusarium oxysporum by poison plate technique; format: functional, organism-based; outline: as §3
Sclerotinia sclerotiorum [20] = experiment: Change in mycelial pyruvate content in Sclerotinia sclerotiorum after 24 hrs; format: functional; outline: as §4

Cc1cc(O)no1 [HYMEXAZOL]
Activity (Sclerotinia sclerotiorum [1]): 0.91 mg/mL | permeability (Sclerotinia sclerotiorum [2]): 24.6% | inhibition at 50 µg/mL (Fusarium graminearum [3]): 53.7% | EC50 [4]: 15.8 µg/mL (≈ 159 µM) | EC50 (Thanatephorus cucumeris): 40.4 µg/mL (≈ 408 µM) | EC50 (Botrytis cinerea): 5.12 µg/mL (≈ 51.7 µM) | EC50 (Cytospora [5]): 21.4 µg/mL (≈ 216 µM) | EC50 (Fusarium graminearum [6]): 26.4 µg/mL (≈ 266 µM) | EC50 (Phytophthora infestans): 25.1 µg/mL (≈ 253 µM) | inhibition at 50 µg/mL (Cytospora [7]): 52% | Activity (Sclerotinia sclerotiorum [8]): 0.124 mg/mL | EC50 (Sclerotinia sclerotiorum [9]): 4.63 µg/mL (≈ 46.7 µM) | inhibition at 50 µg/mL (Fusarium oxysporum [10]): 52.1% | Activity (Sclerotinia sclerotiorum [11]): 0.13 mg/mL

COc1cc(-c2nnc([S+]([O-])Cc3cccc(F)c3)s2)cc(OC)c1OC (stereo not given)
inhibition at 50 µg/mL (Fusarium graminearum [3]): 14.9% | inhibition at 50 µg/mL (Cytospora [7]): 12% | inhibition at 50 µg/mL (Fusarium oxysporum [10]): 11.7%

COc1cc(-c2nnc([S+]([O-])Cc3ccc(Cl)nc3)o2)cc(OC)c1OC (stereo not given)
inhibition at 50 µg/mL (Fusarium graminearum [3]): 31.9% | inhibition at 50 µg/mL (Cytospora [7]): 11.9% | inhibition at 50 µg/mL (Fusarium oxysporum [10]): 14.9%

COc1cccc(C[S+]([O-])c2nnc(-c3cc(OC)c(OC)c(OC)c3)s2)c1 (stereo not given)
inhibition at 50 µg/mL (Fusarium graminearum [3]): 8.29% | inhibition at 50 µg/mL (Cytospora [7]): 11% | inhibition at 50 µg/mL (Fusarium oxysporum [10]): 8.65%

COc1cc(-c2nnc([S+]([O-])Cc3ccccc3F)o2)cc(OC)c1OC (stereo not given)
inhibition at 50 µg/mL (Fusarium graminearum [3]): 11.3% | inhibition at 50 µg/mL (Cytospora [7]): 2.82% | inhibition at 50 µg/mL (Fusarium oxysporum [10]): 4.4%

COc1cc(-c2nnc([S+]([O-])Cc3ccccc3)o2)cc(OC)c1OC (stereo not given)
Activity (Sclerotinia sclerotiorum [1]): 0.69 mg/mL | permeability (Sclerotinia sclerotiorum [2]): 26.7% | EC50 (Rhizoctonia solani): 44.7 µg/mL (≈ 119 µM) | Activity (Sclerotinia sclerotiorum [12]): 43% | inhibition at 50 µg/mL (Fusarium graminearum [3]): 53.3% | Activity (Sclerotinia sclerotiorum [13]): 8.8% | Activity (Sclerotinia sclerotiorum [14]): 0.12 mg/mL | EC50 [4]: 39.4 µg/mL (≈ 105 µM) | EC50 (Thanatephorus cucumeris): 23.4 µg/mL (≈ 62.6 µM) | EC50 (Botrytis cinerea): 21.6 µg/mL (≈ 57.8 µM) | Activity (Sclerotinia sclerotiorum [15]): 12.6% | Activity (Sclerotinia sclerotiorum [16]): 13.3% | EC50 (Cytospora [5]): 64 µg/mL (≈ 171 µM) | EC50 (Fusarium graminearum [6]): 28.8 µg/mL (≈ 77 µM) | EC50 (Phytophthora infestans): 33.1 µg/mL (≈ 88.4 µM) | inhibition at 50 µg/mL (Cytospora [7]): 56.1% | Activity (Sclerotinia sclerotiorum [8]): 0.125 mg/mL | Activity (Sclerotinia sclerotiorum [17]): 0.37 mg/mL | Activity (Sclerotinia sclerotiorum [18]): 5.4% | EC50 (Sclerotinia sclerotiorum [9]): 19.9 µg/mL (≈ 53.2 µM) | inhibition at 50 µg/mL (Fusarium oxysporum [10]): 52.3% | EC50 (Fusarium oxysporum [19]): 58.5 µg/mL (≈ 156 µM) | Activity (Sclerotinia sclerotiorum [11]): 0.12 mg/mL | Activity (Sclerotinia sclerotiorum [20]): 0.19 mg/mL

COc1cc(-c2nnc([S+]([O-])Cc3ccc(F)cc3)s2)cc(OC)c1OC (stereo not given)
inhibition at 50 µg/mL (Fusarium graminearum [3]): 6.4% | inhibition at 50 µg/mL (Cytospora [7]): 3.83% | inhibition at 50 µg/mL (Fusarium oxysporum [10]): 2.54%

COc1cccc(C[S+]([O-])c2nnc(-c3cc(OC)c(OC)c(OC)c3)o2)c1 (stereo not given)
inhibition at 50 µg/mL (Fusarium graminearum [3]): 37.7% | inhibition at 50 µg/mL (Cytospora [7]): 25.7% | inhibition at 50 µg/mL (Fusarium oxysporum [10]): 30.5%

COc1cc(-c2nnc([S+]([O-])Cc3ccccc3)s2)cc(OC)c1OC (stereo not given)
inhibition at 50 µg/mL (Fusarium graminearum [3]): 26.9% | inhibition at 50 µg/mL (Cytospora [7]): 16% | inhibition at 50 µg/mL (Fusarium oxysporum [10]): 15.5%

COc1cc(-c2nnc([S+]([O-])Cc3cccc(F)c3)o2)cc(OC)c1OC (stereo not given)
inhibition at 50 µg/mL (Fusarium graminearum [3]): 7.29% | inhibition at 50 µg/mL (Cytospora [7]): -0.31% | inhibition at 50 µg/mL (Fusarium oxysporum [10]): -0.88%

CCOC(=O)C[S+]([O-])c1nnc(-c2cc(OC)c(OC)c(OC)c2)o1 (stereo not given)
inhibition at 50 µg/mL (Fusarium graminearum [3]): 18.1% | inhibition at 50 µg/mL (Cytospora [7]): 6.9% | inhibition at 50 µg/mL (Fusarium oxysporum [10]): 1.47%

CCOCC[S+]([O-])c1nnc(-c2cc(OC)c(OC)c(OC)c2)s1 (stereo not given)
inhibition at 50 µg/mL (Fusarium graminearum [3]): 16.8% | inhibition at 50 µg/mL (Cytospora [7]): 16.1% | inhibition at 50 µg/mL (Fusarium oxysporum [10]): 8.14%

COc1ccccc1C[S+]([O-])c1nnc(-c2cc(OC)c(OC)c(OC)c2)o1 (stereo not given)
inhibition at 50 µg/mL (Fusarium graminearum [3]): 29.9% | inhibition at 50 µg/mL (Cytospora [7]): 18.2% | inhibition at 50 µg/mL (Fusarium oxysporum [10]): 32.3%

COc1cc(-c2nnc([S+]([O-])Cc3ccccc3Cl)o2)cc(OC)c1OC (stereo not given)
inhibition at 50 µg/mL (Fusarium graminearum [3]): 7.79% | inhibition at 50 µg/mL (Cytospora [7]): -0.33% | inhibition at 50 µg/mL (Fusarium oxysporum [10]): 7.04%

COc1cc(-c2nnc([S+]([O-])Cc3cccc([N+](=O)[O-])c3)s2)cc(OC)c1OC (stereo not given)
inhibition at 50 µg/mL (Fusarium graminearum [3]): 5.45% | inhibition at 50 µg/mL (Cytospora [7]): 6.63% | inhibition at 50 µg/mL (Fusarium oxysporum [10]): 3.31%

CCOC(=O)C[S+]([O-])c1nnc(-c2cc(OC)c(OC)c(OC)c2)s1 (stereo not given)
inhibition at 50 µg/mL (Fusarium graminearum [3]): 34.8% | inhibition at 50 µg/mL (Cytospora [7]): 8.42% | inhibition at 50 µg/mL (Fusarium oxysporum [10]): 4.58%
